ChEMBL document CHEMBL1240512, “Discovery of a potent and selective noncovalent linear inhibitor of the hepatitis C virus NS3 protease (BI 201335)” (J Med Chem, 2010)

Experiments:
[1] = system: Hepatitis C virus; assay: Antiviral activity against HCV Con1 by cell based-luciferase reporter gene assay; assay type: functional, organism-based, Hepacivirus hominis
Procedure, shortened: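 Bicistronic luciferase reporter replicon cells (Con1 genotype 1b NS2-NS5B) exposed to compound for 72 h; luciferase read with Bright-Glo substrate by luminescence. EC50 fitted by nonlinear regression.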

[2] = Inhibition of HCV NS3 protease; set-up: species or system Hepacivirus hominis
Procedure, shortened: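 Genotype 1b NS3-NS4A (0.5 nM) with 5 μM fluorogenic depsipeptide substrate anthranilyl-DDIVPAbu[C(O)-O]AMY(3-NO2)-TW-OH in 50 mM Tris-HCl pH 8.0, 0.25 M sodium citrate, 0.01% dodecyl maltoside, 1 mM TCEP, 5% DMSO; 60-70 min at 23 °C, stopped with 1 M MES pH 5.8; product fluorescence read; IC50 from percent inhibition by nonlinear fit.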

[3] = Half life in rat at 2 mg/kg, iv; assay type: ADME, organism-based; set-up: dose 2 mg/kg, route intravenous; conditions: in vivo
Procedure, shortened: (§1)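 Male Sprague-Dawley rats (275-300 g), fasted overnight with 10% dextrose water access, given 2 mg/kg intravenously. Blood drawn via right carotid cannula at 5 min and 0.25-8 h; plasma pooled from three animals per time point, solid-phase extraction, LC-MS measurement; parameters from noncompartmental analysis.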

[4] = Volume of distribution at steady state in rat at 2 mg/kg, iv; assay type: ADME, organism-based; set-up: dose 2 mg/kg, route intravenous; conditions: in vivo, read-out: Vdss; procedure, shortened: as §1
[5] = AUC (0 to infinity) in rat at 5 mg/kg, po; assay type: ADME, organism-based; set-up: time infinity, dose 5 mg/kg, route oral; conditions: plasma
Procedure, shortened: (§2)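 Male Sprague-Dawley rats (275-300 g), fasted overnight with 10% dextrose in water; single oral gavage 5 mg/kg in 0.5% Methocel/0.3% Tween-80 (10 mL/kg). Carotid cannula sampling at 0-8 h; plasma pooled from three rats per time point, solid-phase extracted, LC-MS quantified; noncompartmental analysis. F derived using the 2 mg/kg iv arm.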

[6] = Cmax in rat at 5 mg/kg, po; assay type: ADME, organism-based; set-up: dose 5 mg/kg, route oral; conditions: in vivo; procedure, shortened: as §2
[7] = Oral bioavailability in rat at 5 mg/kg; assay type: ADME, organism-based; conditions: in vivo; procedure, shortened: as §2
[8] = Clearance in rat at 2 mg/kg, iv; assay type: ADME, organism-based; set-up: dose 2 mg/kg, route intravenous; conditions: in vivo; procedure, shortened: as §1

Row | SMILES | EC50 [1] [nM] | IC50 [2] [nM] | half-life [3] [h] | Vd [4] [L/kg] | AUC(0-inf) [5] [µM·h] | Cmax [6] [nM] | bioavailability [7] [%] | clearance [8] [mL/min/kg]
1 | C=C[C@@H]1C[C@]1(NC(=O)[C@@H]1C[C@@H](Oc2cc(-c3csc(NC(C)C)n3)nc3cc(OC)ccc23)CN1C(=O)[C@@H](NC(=O)OC1CCC1)C(C)(C)C)C(=O)O | 110 | 12 | – | – | – | – | – | –
2 | C=C[C@@H]1C[C@]1(NC(=O)[C@@H]1C[C@@H](Oc2cc(-c3ccccc3)nc3cc(OC)ccc23)CN1C(=O)[C@@H](NC(=O)OC1CCCC1)C(C)(C)C)C(=O)O | 550 | 14 | – | – | – | – | – | –
3 | C=C[C@@H]1C[C@]1(NC(=O)[C@@H]1C[C@@H](Oc2cc(-c3csc(NC(=O)CC)n3)nc3c(Cl)c(OC)ccc23)CN1C(=O)[C@@H](NC(=O)OC1CCCC1)C(C)(C)C)C(=O)O | 11 | 7 | – | – | – | – | – | –
4 | C=C[C@@H]1C[C@]1(NC(=O)[C@@H]1C[C@@H](Oc2cc(-c3csc(NC(=O)CC)n3)nc3c(Br)c(OC)ccc23)CN1C(=O)[C@@H](NC(=O)OC1CCCC1)C(C)(C)C)C(=O)O | 5 | 7 | – | – | – | – | – | –
5 | C=C[C@@H]1C[C@]1(NC(=O)[C@@H]1C[C@@H](Oc2cc(-c3csc(NC(C)C)n3)nc3cc(OC)ccc23)CN1C(=O)[C@@H](NC(=O)OC(C)(C)C)C(C)(C)C)C(=O)O | – | 43 | – | – | – | – | – | –
6 | C=C[C@@H]1C[C@]1(NC(=O)[C@@H]1C[C@@H](Oc2cc(-c3csc(NC(C)C)n3)nc3cc(OC)ccc23)CN1C(=O)[C@@H](O)C(C)(C)C)C(=O)O | – | 320 | – | – | – | – | – | –
7 | C=C[C@@H]1C[C@]1(NC(=O)[C@@H]1C[C@@H](Oc2cc(-c3csc(NC(C)C)n3)nc3cc(OC)ccc23)CN1C(=O)[C@@H](NC(=O)OC1CCCCC1)C(C)(C)C)C(=O)O | 90 | 18 | – | – | – | – | – | –
8 | C=C[C@@H]1C[C@]1(NC(=O)[C@@H]1C[C@@H](Oc2cc(-c3csc(NC(C)C)n3)nc3cc(OC)ccc23)CN1C(=O)[C@@H](NC(=O)OC1CCCC1)C(C)(C)C)C(=O)O | 45 | 14 | 2.6 | 3.7 | 2.4 | 790 | 54 | 24
9 | C=C[C@@H]1C[C@]1(NC(=O)[C@@H]1C[C@@H](Oc2cc(-c3csc(NC(C)C)n3)nc3c(C)c(OC)ccc23)CN1C(=O)[C@@H](NC(=O)OC1CCCC1)C(C)(C)C)C(=O)O | 40 | 15 | – | – | – | – | – | –
10 | C=C[C@@H]1C[C@]1(NC(=O)[C@@H]1C[C@@H](Oc2cc(-c3csc(NC(C)=O)n3)nc3c(C)c(OC)ccc23)CN1C(=O)[C@@H](NC(=O)OC1CCCC1)C(C)(C)C)C(=O)O | 19 | 8 | – | – | – | – | – | –
11 | C=C[C@@H]1C[C@]1(NC(=O)[C@@H]1C[C@@H](Oc2cc(-c3csc(NC(=O)CC(C)(C)C)n3)nc3cc(OC)ccc23)CN1C(=O)[C@@H](NC(=O)OC1CCCC1)C(C)(C)C)C(=O)O | 68 | 17 | 1.2 | 0.83 | 2.8 | 1100 | 39 | 14
12 | C=C[C@@H]1C[C@]1(NC(=O)[C@@H]1C[C@@H](Oc2cc(-c3csc(NC(=O)CC)n3)nc3c(C)c(OC)ccc23)CN1C(=O)[C@@H](NC(=O)OC1CCCC1)C(C)(C)C)C(=O)O | 17 | 10 | 1.7 | 1.8 | 3.5 | 820 | 56 | 15

Next, values leading:

Row | EC50 [1] [nM] | IC50 [2] [nM] | half-life [3] [h] | Vd [4] [L/kg] | AUC(0-inf) [5] [µM·h] | Cmax [6] [nM] | bioavailability [7] [%] | clearance [8] [mL/min/kg] | SMILES
13 | 36 | 7 | – | – | – | – | – | – | C=C[C@@H]1C[C@]1(NC(=O)[C@@H]1C[C@@H](Oc2cc(-c3csc(NC(=O)CC)n3)nc3c(F)c(OC)ccc23)CN1C(=O)[C@@H](NC(=O)OC1CCCC1)C(C)(C)C)C(=O)O
14 | 34 | 5 | – | – | – | – | – | – | C=C[C@@H]1C[C@]1(NC(=O)[C@@H]1C[C@@H](Oc2cc(-c3csc(NC(C)=O)n3)nc3cc(OC)ccc23)CN1C(=O)[C@@H](NC(=O)OC1CCCC1)C(C)(C)C)C(=O)O
15 | 3 | 3 | – | – | – | – | – | – | C=C[C@@H]1C[C@]1(NC(=O)[C@@H]1C[C@@H](Oc2cc(-c3csc(NC(=O)C(C)C)n3)nc3c(Br)c(OC)ccc23)CN1C(=O)[C@@H](NC(=O)OC1CCCC1)C(C)(C)C)C(=O)O [FALDAPREVIR]
16 | 6 | 6 | – | – | – | – | – | – | C=C[C@@H]1C[C@]1(NC(=O)[C@@H]1C[C@@H](Oc2cc(-c3csc(NC(=O)OC(C)C)n3)nc3c(Br)c(OC)ccc23)CN1C(=O)[C@@H](NC(=O)OC1CCCC1)C(C)(C)C)C(=O)O
17 | 2 | 3 | – | – | – | – | – | – | COc1ccc2c(O[C@@H]3C[C@H]4C(=O)N[C@]5(C(=O)O)C[C@H]5/C=C\CCCCC[C@H](NC(=O)OC5CCCC5)C(=O)N4C3)cc(-c3csc(NC(C)C)n3)nc2c1 [CILUPREVIR]
18 | 3 | 6 | – | – | – | – | – | – | C=C[C@@H]1C[C@]1(NC(=O)[C@@H]1C[C@@H](Oc2cc(-c3csc(NC(=O)OC)n3)nc3c(Br)c(OC)ccc23)CN1C(=O)[C@@H](NC(=O)OC1CCCC1)C(C)(C)C)C(=O)O
